According to ChEMBL document CHEMBL4680134, “Structural optimization of natural product nordihydroguaretic acid to discover novel analogues as AcrB inhibitors” (Eur J Med Chem, 2020):

Tests used:
[1] = molecular target: T1, Multidrug efflux pump subunit AcrB (Escherichia coli (strain K12)) (UniProt P31224); assay: Inhibition of AcrB in Escherichia coli BW25113 assessed as potentiation of rifampicin induced antibacterial activity by measuring rifampicin MIC at 64 ug/ml measured after 18 hrs by checkerboard titration method (reference value: 16 ug/ml); details: dose 64.0 µg/ml
T1 sequence (whole entry): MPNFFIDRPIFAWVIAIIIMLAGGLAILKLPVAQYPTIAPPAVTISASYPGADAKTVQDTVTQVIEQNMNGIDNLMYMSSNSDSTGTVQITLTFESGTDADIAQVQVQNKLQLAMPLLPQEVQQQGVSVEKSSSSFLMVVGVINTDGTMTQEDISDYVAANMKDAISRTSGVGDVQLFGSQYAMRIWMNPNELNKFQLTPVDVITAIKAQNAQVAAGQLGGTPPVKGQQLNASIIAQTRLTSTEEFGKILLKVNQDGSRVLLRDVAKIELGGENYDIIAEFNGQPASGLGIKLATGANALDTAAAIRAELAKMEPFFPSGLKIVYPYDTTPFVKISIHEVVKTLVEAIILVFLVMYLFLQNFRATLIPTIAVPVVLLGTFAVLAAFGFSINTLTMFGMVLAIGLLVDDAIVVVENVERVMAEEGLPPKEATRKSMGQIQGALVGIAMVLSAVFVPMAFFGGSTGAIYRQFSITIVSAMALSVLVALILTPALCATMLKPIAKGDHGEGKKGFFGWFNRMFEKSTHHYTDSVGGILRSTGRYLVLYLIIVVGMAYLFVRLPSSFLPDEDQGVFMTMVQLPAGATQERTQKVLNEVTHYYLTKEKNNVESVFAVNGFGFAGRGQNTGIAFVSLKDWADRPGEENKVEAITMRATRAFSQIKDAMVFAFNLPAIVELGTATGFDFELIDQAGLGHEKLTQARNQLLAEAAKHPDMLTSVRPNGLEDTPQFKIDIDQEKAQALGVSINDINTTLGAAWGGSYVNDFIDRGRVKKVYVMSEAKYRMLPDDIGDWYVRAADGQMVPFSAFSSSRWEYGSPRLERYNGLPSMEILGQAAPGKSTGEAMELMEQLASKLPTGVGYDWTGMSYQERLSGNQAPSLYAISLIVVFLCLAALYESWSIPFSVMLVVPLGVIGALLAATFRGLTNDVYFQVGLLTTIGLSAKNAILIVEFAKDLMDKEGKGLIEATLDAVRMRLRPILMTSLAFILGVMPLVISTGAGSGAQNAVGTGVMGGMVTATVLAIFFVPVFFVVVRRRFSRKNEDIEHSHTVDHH

[2] = molecular target: T1, Multidrug efflux pump subunit AcrB (Escherichia coli (strain K12)); assay: Inhibition of AcrB in Escherichia coli BW25113 assessed as potentiation of erythromycin induced antibacterial activity by measuring erythromycin MIC at 128 ug/ml measured after 18 hrs by checkerboard titration method (reference value: 64 ug/ml); details: dose 128.0 µg/ml
[3] = molecular target: T1, Multidrug efflux pump subunit AcrB (Escherichia coli (strain K12)); assay: Inhibition of AcrB in Escherichia coli BW25113 assessed as potentiation of levofloxacin induced antibacterial activity by measuring levofloxacin MIC at 128 ug/ml measured after 18 hrs by checkerboard titration method (reference value: 0.06 ug/ml); details: dose 128.0 µg/ml
[4] = molecular target: T1, Multidrug efflux pump subunit AcrB (Escherichia coli (strain K12)); assay: Inhibition of AcrB in Escherichia coli BW25113 assessed as potentiation of erythromycin induced antibacterial activity by measuring erythromycin MIC at 16 ug/ml measured after 18 hrs by checkerboard titration method (reference value: 64 ug/ml); details: dose 16.0 µg/ml
[5] = molecular target: T1, Multidrug efflux pump subunit AcrB (Escherichia coli (strain K12)); assay: Inhibition of AcrB in Escherichia coli BW25113 assessed as potentiation of erythromycin induced antibacterial activity by measuring erythromycin MIC at 32 ug/ml measured after 18 hrs by checkerboard titration method (reference value: 64 ug/ml); details: dose 32.0 µg/ml
[6] = molecular target: T1, Multidrug efflux pump subunit AcrB (Escherichia coli (strain K12)); assay: Inhibition of AcrB in Escherichia coli BW25113 assessed as potentiation of chloramphenicol induced antibacterial activity by measuring chloramphenicol MIC at 16 ug/ml measured after 18 hrs by checkerboard titration method (reference value: 8 ug/ml); details: dose 16.0 µg/ml
[7] = molecular target: T1, Multidrug efflux pump subunit AcrB (Escherichia coli (strain K12)); assay: Inhibition of AcrB in Escherichia coli BW25113 assessed as potentiation of rifampicin induced antibacterial activity by measuring rifampicin MIC at 16 ug/ml measured after 18 hrs by checkerboard titration method (reference value: 16 ug/ml); details: dose 16.0 µg/ml
[8] = molecular target: T1, Multidrug efflux pump subunit AcrB (Escherichia coli (strain K12)); assay: Inhibition of AcrB in Escherichia coli BW25113 assessed as potentiation of levofloxacin induced antibacterial activity by measuring levofloxacin MIC at 64 ug/ml measured after 18 hrs by checkerboard titration method (reference value: 0.06 ug/ml); details: dose 64.0 µg/ml
[9] = molecular target: T1, Multidrug efflux pump subunit AcrB (Escherichia coli (strain K12)); assay: Inhibition of AcrB in Escherichia coli BW25113 assessed as potentiation of tetraphenylphosphonium induced antibacterial activity by measuring tetraphenylphosphonium MIC at 16 ug/ml measured after 18 hrs by checkerboard titration method (reference value: 1024 ug/ml); details: dose 16.0 µg/ml
[10] = molecular target: T1, Multidrug efflux pump subunit AcrB (Escherichia coli (strain K12)); assay: Inhibition of AcrB in Escherichia coli BW25113 assessed as potentiation of tetraphenylphosphonium induced antibacterial activity by measuring tetraphenylphosphonium MIC at 64 ug/ml measured after 18 hrs by checkerboard titration method (reference value: 1024 ug/ml); details: dose 64.0 µg/ml
[11] = molecular target: T1, Multidrug efflux pump subunit AcrB (Escherichia coli (strain K12)); assay: Inhibition of AcrB in Escherichia coli BW25113 assessed as potentiation of rifampicin induced antibacterial activity by measuring rifampicin MIC at 32 ug/ml measured after 18 hrs by checkerboard titration method (reference value: 16 ug/ml); details: dose 32.0 µg/ml
[12] = molecular target: T1, Multidrug efflux pump subunit AcrB (Escherichia coli (strain K12)); assay: Inhibition of AcrB in Escherichia coli BW25113 assessed as potentiation of tetraphenylphosphonium induced antibacterial activity by measuring tetraphenylphosphonium MIC at 32 ug/ml measured after 18 hrs by checkerboard titration method (reference value: 1024 ug/ml); details: dose 32.0 µg/ml
[13] = molecular target: T1, Multidrug efflux pump subunit AcrB (Escherichia coli (strain K12)); assay: Inhibition of AcrB in Escherichia coli BW25113 assessed as potentiation of levofloxacin induced antibacterial activity by measuring levofloxacin MIC at 16 ug/ml measured after 18 hrs by checkerboard titration method (reference value: 0.06 ug/ml); details: dose 16.0 µg/ml
[14] = molecular target: T1, Multidrug efflux pump subunit AcrB (Escherichia coli (strain K12)); assay: Inhibition of AcrB in Escherichia coli BW25113 assessed as potentiation of tetraphenylphosphonium induced antibacterial activity by measuring tetraphenylphosphonium MIC at 128 ug/ml measured after 18 hrs by checkerboard titration method (reference value: 1024 ug/ml); details: dose 128.0 µg/ml
[15] = molecular target: T1, Multidrug efflux pump subunit AcrB (Escherichia coli (strain K12)); assay: Inhibition of AcrB in Escherichia coli BW25113 assessed as potentiation of chloramphenicol induced antibacterial activity by measuring chloramphenicol MIC at 128 ug/ml measured after 18 hrs by checkerboard titration method (reference value: 8 ug/ml); details: dose 128.0 µg/ml
Cell membrane = assay: Induction of outer membrane permeabilization in wild type Escherichia coli BW25113 assessed as increase in nitrocefin hydrolysis at 128 ug/ml by spectrophotometry analysis; details: dose 128 µg/ml
Method in brief: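 Outer-membrane permeability: intact E. coli treated with 10 µM CCCP to block nitrocefin efflux, then exposed to compound. Nitrocefin hydrolysis by periplasmic β-lactamase followed as increasing absorbance at 490 nm over time. Polymyxin B as permeabilizer control, untreated cells as baseline. Duplicate experiments on different days.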

MIC [1] [µg/mL] | MIC [2] [µg/mL] | MIC [3] [µg/mL] | MIC [4] [µg/mL] | MIC [5] [µg/mL] | MIC [6] [µg/mL] | MIC [7] [µg/mL] | MIC [8] [µg/mL] | MIC [9] [µg/mL] | MIC [10] [µg/mL] | MIC [11] [µg/mL] | MIC [12] [µg/mL] | MIC [13] [µg/mL] | MIC [14] [µg/mL] | MIC [15] [µg/mL] | Compound | Activity (Cell membrane)
16 | 32 | 0.06 | 64 | 64 | 8 | 16 | 0.06 | 1020 | 512 | 16 | 1020 | 0.06 | 512 | 8 | Oc1ccc(CCCc2ccc(O)c(O)c2)cc1O | 
16 |  |  | 32 | 16 | 8 | 16 |  | 1020 |  | 16 | 1020 | 0.06 |  |  | Cc1ccc(C(=O)NCCc2ccc(O)c(O)c2)cc1 | Non-Toxic
16 | 32 | 0.06 | 64 | 32 | 4 | 16 | 0.06 | 1020 | 512 | 16 | 512 | 0.06 | 512 | 2 | O=C(NCCc1ccc(O)c(O)c1)c1ccc(O)c(O)c1 | 
16 | 64 | 0.06 | 64 | 64 | 8 | 16 | 0.06 |  | 512 | 16 | 512 | 0.06 | 512 | 8 | Oc1ccc(CCCCCCc2ccc(O)c(O)c2)cc1O | Non-Toxic
16 | 64 | 0.03 | 64 | 64 | 8 | 16 | 0.03 | 1020 | 512 | 16 | 1020 | 0.06 | 512 | 4 | O=C(NCCc1ccc(O)c(O)c1)c1ccccc1O | 
16 | 64 | 0.03 | 64 | 64 | 8 | 16 | 0.06 | 1020 | 1020 | 16 | 1020 | 0.06 | 1020 | 8 | O=C(NCCc1ccc(O)c(O)c1)c1ccc(C(F)(F)F)cc1 | 
16 | 32 | 0.06 | 64 | 64 | 8 | 16 | 0.06 | 1020 | 1020 | 16 | 1020 | 0.06 | 1020 | 8 | O=C(NCCc1ccc(O)c(O)c1)c1ccc(Br)cc1 | 
16 | 32 | 0.06 | 64 | 64 | 8 | 16 | 0.06 | 1020 | 512 | 16 | 1020 | 0.06 | 512 | 8 | Oc1ccc(CCCCc2ccc(O)c(O)c2)cc1O | 
16 | 32 | 0.06 | 64 | 64 | 8 | 16 | 0.06 | 512 | 512 | 16 | 512 | 0.06 | 256 | 8 | Oc1ccc(CCCCc2cc(O)c(O)c(O)c2)cc1O | 

Compound | MIC [1] [µg/mL] | MIC [2] [µg/mL] | MIC [3] [µg/mL] | MIC [4] [µg/mL] | MIC [5] [µg/mL] | MIC [6] [µg/mL] | MIC [7] [µg/mL] | MIC [8] [µg/mL] | MIC [9] [µg/mL] | MIC [10] [µg/mL] | MIC [11] [µg/mL] | MIC [12] [µg/mL] | MIC [13] [µg/mL] | MIC [14] [µg/mL] | MIC [15] [µg/mL] | Activity (Cell membrane)
C[C@H](Cc1ccc(O)c(O)c1)[C@@H](C)Cc1ccc(O)c(O)c1 [MASOPROCOL] | 16 | 64 | 0.03 |  | 64 |  |  | 0.03 |  | 1020 | 16 | 1020 |  | 128 | 4 | 
